For assay [1], the system named is Mycobacterium tuberculosis. Nature of the assay: Antibacterial activity against RMP-resistant Mycobacterium tuberculosis after 7 days by microplate alamar blue assay. The format is functional. The settings on record: 168 h. The gist of the method:
(§1)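 MABA MIC against rINH and rRMP Mtb strains. Test concentrations 0.002 to 0.5 μg/mL.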

In assay [2] the test system is Mycobacterium tuberculosis. Nature of the assay: Antibacterial activity against INH-resistant Mycobacterium tuberculosis after 7 days by microplate alamar blue assay. Type of assay: functional. The note with it: 168 h. The gist of the method:
as §1

The subject of assay [3] is Mycobacterium tuberculosis. Nature of the assay: Antibacterial activity against Mycobacterium tuberculosis H37Rv harboring LuxAB incubated for 10 days under anaerobic conditions followed by incubation under aerobic conditions for 28 hrs by LORA method. The format is functional. The gist of the method: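 MIC against H37Rv by low oxygen recovery assay (LORA). Test concentrations 0.02 to 5 μg/mL.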

Assay [4] concerns Mycobacterium tuberculosis. The assay is described as follows: Antitubercular activity against Mycobacterium tuberculosis H37Ra harboring pTYOK infected in Balb/c mouse assessed as reduction in spleen bacterial burden at 50 mg/kg, po administered once daily via gavage for 5 days measured post last dose by luminometric method. Type of assay: functional. The gist of the method:
(§2)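 Mice infected i.v. with log-phase selectable marker-free autoluminescent Mtb H37Ra, 2 ×10^6 CFU per mouse. Dosed once daily by oral gavage for 5 consecutive days at 10 or 50 mg/kg/day. Untreated group received CMC-Na. Bacterial burden read daily as bioluminescence (RLU) in the same live mice.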

Assay [5] deals with Mycobacterium tuberculosis. Nature of the assay: Antitubercular activity against Mycobacterium tuberculosis H37Ra harboring pTYOK infected in Balb/c mouse assessed as reduction in bacterial burden administered once daily via oral gavage for 5 days measured post last dose by luminometric method. The format is functional, organism-based. The gist of the method: as §2
The test system of assay [6] is Mycobacterium tuberculosis. The assay is described as follows: Antitubercular activity against Mycobacterium tuberculosis H37Ra harboring pTYOK infected in Balb/c mouse assessed as reduction in lung bacterial burden at 50 mg/kg, po administered once daily via gavage for 5 days measured post last dose by luminometric method. The format is functional. The gist of the method:
as §2

Assay [7] concerns Mycobacterium tuberculosis. Nature of the assay: Antitubercular activity against Mycobacterium tuberculosis H37Ra harboring pTYOK infected in Balb/c mouse assessed as reduction in lung bacterial burden at 10 mg/kg, po administered once daily via gavage for 5 days measured post last dose by luminometric method. The format is functional. The gist of the method: as §2
Assay [8] deals with Mycobacterium tuberculosis. The assay is described as follows: Antitubercular activity against Mycobacterium tuberculosis H37Ra harboring pTYOK infected in Balb/c mouse assessed as reduction in spleen bacterial burden at 10 mg/kg, po administered once daily via gavage for 5 days measured post last dose by luminometric method. The format is functional. The gist of the method:
as §2

Data on 20 compounds can be found in ChEMBL document CHEMBL4400576, “Identification of Pyrazolo[1,5-a]pyridine-3-carboxamide Diaryl Derivatives as Drug Resistant Antituberculosis Agents” (ACS Med Chem Lett, 2019).

Values after ≈ are worked out from the molar mass of the structure shown. Bounds are passed on as bounds.

Take `CC(=O)NC[C@H]1CN(c2ccc(N3CCOCC3)c(F)c2)C(=O)O1` [LINEZOLID]: the MIC90 was 1.87 µg/mL (≈ 5.54 µM) in assay [1], 0.953 µg/mL (≈ 2.82 µM) in assay [2] and 5.98 µg/mL (≈ 17.7 µM) in assay [3].
Taken in the same sequence, the figures for `COc1ccn2nc(C)c(C(=O)NCc3ccc(-c4ccc(OC(F)(F)F)cc4)c(C(F)(F)F)c3)c2c1` were below 0.002 µg/mL, 0.003 µg/mL (≈ 0.00573 µM) and above 5 µg/mL.
For `COc1ccn2nc(C)c(C(=O)NCc3ccc(-c4ccc(OC(F)(F)F)cc4)c(C)c3)c2c1` the same measures were below 0.002 µg/mL, below 0.002 µg/mL and 2.28 µg/mL (≈ 4.86 µM).
`COc1ccn2nc(C)c(C(=O)NCc3ccc(-c4ccc(OC(F)(F)F)cc4)cc3C(F)(F)F)c2c1`: in assay [3], the MIC90 is above 5 µg/mL.
On the same count and under the same terms, the same measure for `COc1ccn2nc(C)c(C(=O)NCc3ncc(-c4ccc(OC(F)(F)F)cc4)o3)c2c1`: 2.84 µg/mL (≈ 6.36 µM).
Regarding `COc1ccn2nc(C)c(C(=O)NCc3ccc(-c4ccc(OC(F)(F)F)cc4)cn3)c2c1`, the MIC90 is below 0.002 µg/mL in assay [1], 0.002 µg/mL (≈ 0.00438 µM) in assay [2] and above 5 µg/mL in assay [3]. For the same compound, the entries for the “fold change (FC)” value in assay [4] and in assay [6] were 0.61 log10RLU and 1 log10RLU, respectively. Moreover, the Activity result in assay [5] is “Dose-dependent effect”.
`CO[C@H]1/C=C/O[C@@]2(C)Oc3c(C)c(O)c4c(O)c(c(/C=N/N5CCN(C)CC5)c(O)c4c3C2=O)NC(=O)/C(C)=C\C=C\[C@H](C)[C@H](O)[C@@H](C)[C@@H](O)[C@@H](C)[C@H](OC(C)=O)[C@@H]1C` [RIFAMPIN]: the MIC90 in assay [1] is above 2 µg/mL; in assay [2], below 0.008 µg/mL; in assay [3] it was 2.95 µg/mL (≈ 3.58 µM). Further, the “fold change (FC)” value in assay [7] amounted to 1.42 log10RLU; in assay [8], 1.34 log10RLU.
`COc1ccn2nc(C)c(C(=O)NCc3nnc(-c4ccc(OC(F)(F)F)cc4)o3)c2c1` displayed an MIC90 in assay [3] above 5 µg/mL.
As to `COc1ccn2nc(C)c(C(=O)NCc3ccc(-c4ccc(OC(F)(F)F)cc4)nc3)c2c1`, the MIC90 in assay [1] is 0.458 µg/mL (≈ 1 µM); in assay [2], 0.004 µg/mL (≈ 0.00876 µM); in assay [3], 4.36 µg/mL (≈ 9.55 µM).
Taken in the same sequence, the figures for `COc1ccn2nc(C)c(C(=O)NCc3ccc(-c4ccc(OC(F)(F)F)cc4)c(OC)c3)c2c1` were below 0.002 µg/mL, 0.003 µg/mL (≈ 0.00618 µM) and above 5 µg/mL.
As for `COc1ccn2nc(C)c(C(=O)NCc3ccc(-c4ccc(OC(F)(F)F)cc4)cc3F)c2c1`, the MIC90 in assay [1] is below 0.002 µg/mL; in assay [2], 0.004 µg/mL (≈ 0.00845 µM); in assay [3], above 5 µg/mL.
In the case of `NNC(=O)c1ccncc1` [ISONIAZID], the MIC90 in assay [1] is 0.438 µg/mL (≈ 3.19 µM); in assay [2] it was above 8 µg/mL; in assay [3], above 128 µg/mL.
For `COc1ccn2nc(C)c(C(=O)NCc3ccc(-c4ccc(OC(F)(F)F)cc4)c(F)c3)c2c1` the same measures were below 0.002 µg/mL, 0.004 µg/mL (≈ 0.00845 µM) and above 5 µg/mL.
In turn, `COc1ccn2nc(C)c(C(=O)NCc3cn(-c4ccc(OC(F)(F)F)cc4)nn3)c2c1` had an MIC90 in assay [3] above 5 µg/mL.
Regarding `COc1ccn2nc(C)c(C(=O)NCc3ccc(-c4ccc(OC(F)(F)F)cc4)cc3C)c2c1`, the MIC90 in assay [3] was above 5 µg/mL.
Still for that read-out and setting: the same measure for `COc1ccn2nc(C)c(C(=O)NCc3ccc(-c4ccc(OC(F)(F)F)cc4)cc3OC)c2c1`: 2.25 µg/mL (≈ 4.63 µM).
Consider `COc1ccn2nc(C)c(C(=O)NCc3ncc(-c4ccc(OC(F)(F)F)cc4)[nH]3)c2c1`, for which the MIC90 in assay [3] is above 5 µg/mL.
In the case of `COc1ccn2nc(C)c(C(=O)NCc3ccc(-c4ccc(OC(F)(F)F)cc4)s3)c2c1`, the values for the MIC90 in assay [1], in assay [2] and in assay [3] were 0.465 µg/mL (≈ 1.01 µM), 0.002 µg/mL (≈ 0.00433 µM) and above 5 µg/mL, respectively.
With `COc1nc2ccc(Br)cc2cc1[C@@H](c1ccccc1)[C@@](O)(CCN(C)C)c1cccc2ccccc12` [BEDAQUILINE], the MIC90 in assay [1] and in assay [2] was below 0.016 µg/mL throughout.
Take `COc1ccn2nc(C)c(C(=O)NCc3cnc(-c4ccc(OC(F)(F)F)cc4)s3)c2c1`: the MIC90 in assay [3] is above 5 µg/mL.
